How the values were obtained:
[1] = In vivo inhibition of HIF-PHD2 in C57BL/6 mouse assessed as serum erythropoietin level at 50 mg/kg, iv measured after 4 hrs; type: functional
In short: (§1)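 Mouse pharmacodynamic EPO assay (MoPED). Compound dosed iv; serum EPO measured 4 hr after dosing and reported in pg/mL. Minimum effective dose is the lowest dose giving EPO elevation.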

[2] = Half life in dog at 1 mg/kg, po or 0.5 mg/kg, iv; type: ADME, organism-based, Canis lupus familiaris; conditions: in vivo
In short: (§2)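 Single-dose PK at 1 mg/kg po and 0.5 mg/kg iv. Mouse clearance is from blood; dog and rhesus clearance is from plasma. Mouse vehicle, both routes: DMSO:PEG400:water (5:40:55, v/v/v). Dog and monkey iv vehicle: PEG200:12%HPCD:water (30:12:58 v/v/v). Dog and monkey po vehicle: Imwitor:Tween (1:1 w/w).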

Prolyl hydroxylase EGLN2 = Prolyl hydroxylase EGLN2 (Homo sapiens, UniProt Q96KS0); test: Inhibition of FLAG-tagged full-length HIF-PHD1 (unknown origin) expressed in baculovirus infected Sf9 cells using 2-oxoglutarate and HIF1alpha biotinyl-DLDLEMLAPYIPMDDDFQL as peptide substrates preincubated for 30 mins followed by substrate addition and measured after 2 hrs by LANCE assay
Chain of Prolyl hydroxylase EGLN2 (Q96KS0 whole entry): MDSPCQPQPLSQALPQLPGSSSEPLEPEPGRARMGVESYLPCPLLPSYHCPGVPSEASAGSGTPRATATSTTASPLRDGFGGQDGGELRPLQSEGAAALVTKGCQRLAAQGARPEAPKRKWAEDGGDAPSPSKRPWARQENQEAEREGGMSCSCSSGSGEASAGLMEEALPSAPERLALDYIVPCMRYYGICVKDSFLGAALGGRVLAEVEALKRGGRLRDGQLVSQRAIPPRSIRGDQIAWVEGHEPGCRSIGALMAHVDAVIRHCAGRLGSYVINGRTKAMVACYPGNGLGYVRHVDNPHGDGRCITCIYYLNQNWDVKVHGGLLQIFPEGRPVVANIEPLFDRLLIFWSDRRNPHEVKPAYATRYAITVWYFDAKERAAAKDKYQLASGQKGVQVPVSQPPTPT

[3] = Volume of distribution at steady state in dog at 1 mg/kg, po or 0.5 mg/kg, iv; type: ADME, organism-based, Canis lupus familiaris; conditions: in vivo, read-out: Vdss
In short: (§3)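 Dog and rhesus monkey dosed 1 mg/kg po and 0.5 mg/kg iv. The iv vehicle was PEG200:12%HPCD:water (30:12:58 v/v/v); the po vehicle was Imwitor:Tween (1:1 w/w). Clearance was measured in plasma. Protein binding was measured in 100% serum.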

[4] = Cmax in Sprague-Dawley rat at 5 mg/kg, po administered as single dose measured at 6 hrs; type: ADME, organism-based; design: route oral, dose 5 mg/kg, time 6 hrs; conditions: in vivo
[5] = Half life in rat at 2 mg/kg, po or 1 mg/kg, iv; type: ADME, organism-based; conditions: in vivo
Cytochrome P450 3A4 = Cytochrome P450 3A4 (Homo sapiens, UniProt P08684); test: Inhibition of CYP3A4 (unknown origin); type: ADME
Chain of Cytochrome P450 3A4 (P08684 whole entry): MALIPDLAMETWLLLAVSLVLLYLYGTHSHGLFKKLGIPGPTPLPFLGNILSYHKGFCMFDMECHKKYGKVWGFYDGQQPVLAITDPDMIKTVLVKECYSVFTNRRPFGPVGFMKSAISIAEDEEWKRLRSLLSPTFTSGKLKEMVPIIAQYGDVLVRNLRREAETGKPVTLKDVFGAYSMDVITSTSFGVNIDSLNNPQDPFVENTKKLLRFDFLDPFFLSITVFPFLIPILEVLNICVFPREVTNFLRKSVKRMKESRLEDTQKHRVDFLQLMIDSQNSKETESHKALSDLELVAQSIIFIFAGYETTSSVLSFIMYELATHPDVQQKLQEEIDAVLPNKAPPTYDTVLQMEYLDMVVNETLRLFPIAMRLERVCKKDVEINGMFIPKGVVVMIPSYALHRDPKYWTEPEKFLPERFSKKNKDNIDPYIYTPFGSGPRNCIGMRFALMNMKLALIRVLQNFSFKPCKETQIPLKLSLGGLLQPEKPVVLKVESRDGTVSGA

[6] = Oral bioavailability in C57BL/6J mouse at 1 mg/kg; type: ADME, organism-based; conditions: in vivo
In short: (§4)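 C57BL/6J mice dosed 1 mg/kg po and 0.5 mg/kg iv, both in DMSO:PEG400:water (5:40:55, v/v/v).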

[7] = Cmax in C57BL/6J mouse at 1 mg/kg, po or 0.5 mg/kg, iv; type: ADME, organism-based; design: dose 1 mg/kg; conditions: in vivo; in short: as §2
[8] = Drug metabolism in human liver microsomes assessed as O-demethylated metabolite formation; type: ADME, Microsome
[9] = Metabolic stability in rat liver microsomes assessed as metabolic turnover at 10 uM measured after 60 mins in presence of NADPH; type: ADME, Microsome; conditions: read-out: Drug metabolism
In short: (§5)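 Tritiated compound incubated with rat or monkey liver microsomes supplemented with NADPH; metabolic turnover monitored.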

[10] = Drug metabolism in fasted bile-duct cannulated Sprague-Dawley rat urine assessed as oxidation of parent compound causing metabolite formation at 5 mg/kg, po using [3H]-labeled compound measured after 48 hrs; type: ADME, organism-based; conditions: in vivo
[11] = Drug recovery in fasted bile-duct cannulated Sprague-Dawley rat feces at 5 mg/kg, po using [3H]-labeled compound measured after 48 hrs; type: ADME, organism-based; conditions: in vivo
[12] = Drug recovery in fasted bile-duct cannulated Sprague-Dawley rat bile assessed as metabolically unchanged parent compound at 5 mg/kg, po using [3H]-labeled compound measured after 48 hrs; type: ADME, organism-based; conditions: in vivo
[13] = Protein binding in dog plasma assessed as unbound fraction at 1 mg/kg, po or 0.5 mg/kg, iv; type: ADME, organism-based, Canis lupus familiaris; conditions: read-out: PPB
[14] = Plasma clearance in rhesus monkey at 1 mg/kg, po or 0.5 mg/kg, iv; type: ADME, organism-based, Macaca mulatta; in short: as §3
[15] = Metabolic stability in monkey liver microsomes assessed as metabolic turnover at 10 uM measured after 60 mins in presence of NADPH; type: ADME, Macaca mulatta, Microsome; conditions: rhesus monkey, read-out: Drug metabolism; in short: as §5
[16] = Toxicity in Sprague-Dawley rat assessed as change in hemoglobin levels at 15 mg/kg, po QD administered for 4 weeks and measured post last dose; type: organism-based; conditions: in vivo, 672 h
[17] = Metabolic stability in dog liver microsomes assessed as metabolic turnover at 10 uM measured after 60 mins in presence of NADPH; type: ADME, Canis lupus familiaris, Microsome; conditions: read-out: Drug metabolism
In short: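 Tritiated compound incubated with liver microsomes with NADPH added; metabolic turnover monitored.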

[18] = target: Voltage-gated inwardly rectifying potassium channel KCNH2 (Homo sapiens, UniProt Q12809); test: Inhibition of human ERG
Chain of Voltage-gated inwardly rectifying potassium channel KCNH2 (Q12809 whole entry): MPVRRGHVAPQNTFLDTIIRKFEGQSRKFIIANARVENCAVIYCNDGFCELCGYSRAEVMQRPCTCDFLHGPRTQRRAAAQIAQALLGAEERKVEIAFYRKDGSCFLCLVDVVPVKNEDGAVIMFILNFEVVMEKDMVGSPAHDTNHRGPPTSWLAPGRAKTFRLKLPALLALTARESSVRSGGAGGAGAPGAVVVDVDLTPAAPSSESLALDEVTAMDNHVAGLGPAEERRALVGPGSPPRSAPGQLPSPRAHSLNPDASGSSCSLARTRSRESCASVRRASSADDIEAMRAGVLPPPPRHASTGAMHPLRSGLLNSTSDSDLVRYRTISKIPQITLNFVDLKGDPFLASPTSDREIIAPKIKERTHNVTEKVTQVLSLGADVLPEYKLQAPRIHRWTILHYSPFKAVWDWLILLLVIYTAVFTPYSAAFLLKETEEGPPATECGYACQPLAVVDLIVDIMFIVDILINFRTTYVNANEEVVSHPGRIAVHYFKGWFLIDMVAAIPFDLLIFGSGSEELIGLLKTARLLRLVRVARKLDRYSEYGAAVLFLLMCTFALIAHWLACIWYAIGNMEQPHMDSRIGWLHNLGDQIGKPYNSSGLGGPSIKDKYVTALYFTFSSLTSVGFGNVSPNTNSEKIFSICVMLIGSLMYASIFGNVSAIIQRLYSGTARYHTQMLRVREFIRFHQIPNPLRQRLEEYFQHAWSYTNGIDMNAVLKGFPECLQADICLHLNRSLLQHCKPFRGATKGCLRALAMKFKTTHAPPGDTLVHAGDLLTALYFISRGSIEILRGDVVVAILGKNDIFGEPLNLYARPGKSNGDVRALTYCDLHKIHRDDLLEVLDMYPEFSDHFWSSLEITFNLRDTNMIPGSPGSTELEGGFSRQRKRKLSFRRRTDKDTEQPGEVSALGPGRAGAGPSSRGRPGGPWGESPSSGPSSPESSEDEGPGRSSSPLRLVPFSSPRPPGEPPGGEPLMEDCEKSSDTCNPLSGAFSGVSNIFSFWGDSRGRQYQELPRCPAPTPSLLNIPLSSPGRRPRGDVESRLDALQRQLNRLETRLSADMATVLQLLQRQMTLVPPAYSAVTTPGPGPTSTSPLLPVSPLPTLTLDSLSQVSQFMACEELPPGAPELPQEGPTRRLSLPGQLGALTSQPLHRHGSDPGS

[19] = Protein binding in rat plasma assessed as unbound fraction at 2 mg/kg, po or 1 mg/kg, iv; type: ADME, organism-based; conditions: read-out: PPB
[20] = In vivo inhibition of HIF-PHD2 in C57BL/6 mouse assessed as serum erythropoietin level at 15 mg/kg, iv measured after 4 hrs; type: functional; in short: as §1
Cytochrome P450 2B6 = target: T1, Cytochrome P450 2B6 (Homo sapiens, UniProt P20813); test: Inhibition of CYP2B6 (unknown origin); type: ADME
T1 sequence (P20813 whole entry): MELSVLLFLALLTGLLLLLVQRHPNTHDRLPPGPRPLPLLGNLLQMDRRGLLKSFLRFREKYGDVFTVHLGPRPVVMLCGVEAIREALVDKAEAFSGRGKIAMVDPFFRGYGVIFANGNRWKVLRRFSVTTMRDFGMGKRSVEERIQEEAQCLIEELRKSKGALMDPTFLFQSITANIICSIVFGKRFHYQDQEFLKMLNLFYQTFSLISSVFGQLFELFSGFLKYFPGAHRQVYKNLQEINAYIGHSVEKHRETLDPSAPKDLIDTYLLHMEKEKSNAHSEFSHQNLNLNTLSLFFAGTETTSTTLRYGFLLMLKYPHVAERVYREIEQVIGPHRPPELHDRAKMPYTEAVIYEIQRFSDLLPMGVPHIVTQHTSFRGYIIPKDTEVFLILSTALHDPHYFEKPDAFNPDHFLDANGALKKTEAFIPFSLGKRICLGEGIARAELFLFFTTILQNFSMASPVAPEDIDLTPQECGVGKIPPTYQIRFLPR

[21] = Volume of distribution at steady state in C57BL/6J mouse at 1 mg/kg, po or 0.5 mg/kg, iv; type: ADME, organism-based; conditions: in vivo, read-out: Vdss; in short: as §4
[22] = Cmax in dog at 1 mg/kg, po or 0.5 mg/kg, iv; type: ADME, organism-based, Canis lupus familiaris; design: dose 1 mg/kg; conditions: in vivo; in short: as §2
[23] = Drug recovery in fasted bile-duct cannulated Sprague-Dawley rat bile at 5 mg/kg, po using [3H]-labeled compound measured after 48 hrs; type: ADME, organism-based; conditions: in vivo
[24] = target: Hypoxia-inducible factor 1-alpha inhibitor (Homo sapiens) (UniProt Q9NWT6); test: Inhibition of FIH (unknown origin) using 2-oxoglutarate and biotinyl-SMDESGLPQLTSYDAEVNAPIQGSRNLLQGEELLR CAD peptide as substrate preincubated for 10 mins followed by substrate addition and measured after 1 hr by RapidFire Mass spectrometry
[25] = In vivo inhibition of HIF-PHD2 in C57BL/6 mouse assessed as serum erythropoietin level at 100 mg/kg, iv measured after 4 hrs; type: functional; in short: as §1
[26] = Drug metabolism in rat liver microsomes assessed as O-demethylated metabolite formation; type: ADME, Microsome
[27] = Drug metabolism in monkey liver microsomes assessed as O-demethylated metabolite formation; type: ADME, Macaca mulatta, Microsome; conditions: rhesus monkey

COc1ccc(C(NC(=O)c2cnc(-c3cccnn3)nc2O)c2ccc(OC)cc2)cc1
Activity [1]: 18000 pg/mL | half-life [2]: 19 h | IC50 (Prolyl hydroxylase EGLN2): 0.001 µM | Vd [3]: 0.12 L/kg | Cmax [4]: 14 µM | half-life [5]: 9.3 h | IC50 (Cytochrome P450 3A4): > 60 µM | bioavailability [6]: 6.3% | Cmax [7]: 8.4 µM | Drug metabolism [8]: Metabolite_Detected | metabolised at 1 h, 10 µM [9]: < 10% | Drug metabolism [10]: Metabolite_Detected | Drug recovery [11]: 39% | Drug recovery [12]: < 10% | fraction unbound [13]: 0.01 | clearance [14]: 0.15 mL/min/kg | metabolised at 1 h, 10 µM [15]: < 10% | Activity [16]: 7.6 g/dL | metabolised at 1 h, 10 µM [17]: < 10% | IC50 [18]: > 30 µM | fraction unbound [19]: 0.006 | Activity [20]: 12000 pg/mL | IC50 (Cytochrome P450 2B6): > 60 µM | Vd [21]: 0.13 L/kg | Cmax [22]: 18 µM | Drug recovery [23]: 12% | IC50 [24]: 18 µM | Activity [25]: 27000 pg/mL | Drug metabolism [26]: Metabolite_Detected | Drug metabolism [27]: Metabolite_Detected

Reference: ChEMBL document CHEMBL4765235, “Discovery of N-[Bis(4-methoxyphenyl)methyl]-4-hydroxy-2-(pyridazin-3-yl)pyrimidine-5-carboxamide (MK-8617), an Orally Active Pan-Inhibitor of Hypoxia-Inducible Factor Prolyl Hydroxylase 1-3 (HIF PHD1-3) for the Treatment of Anemia” (J Med Chem, 2016)
